Measurements: ChEMBL document CHEMBL1800056, “Discovery of 2-(6-{[(6-fluoroquinolin-2-yl)methyl]amino}bicyclo[3.1.0]hex-3-yl)-N-hydroxypyrimidine-5-carboxamide (CHR-3996), a class I selective orally active histone deacetylase inhibitor” (J Med Chem, 2010)
Values after ≈ are worked out from the molar mass of the structure shown.

Columns and labels:
[1] = molecular target: Histone deacetylase; test: Inhibition of HDAC in human HeLa cells nuclear extract using fluor de Lys as substrate preincubated for 5 mins by fluorometric analysis; type: cell-based
[2] = tested on: HCT-116; test: Antiproliferative activity against human HCT116 cells after 72 hrs by WST-1 assay; type: functional
Outline: (§1)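 Cells seeded at (1-5) × 10³/well in serum-containing medium for 24 h at 37 °C, 5% CO₂. Inhibitor added at 0.6-10000 nM for 72 h, with WST-1 pulse over the final 4 h. Formazan read at 450 nm (reference 650 nm). Expressed as % inhibition of vehicle response; GI50 is the concentration inhibiting 50% of vehicle response; n = 6 replicates.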

[3] = Ratio of GI50 for human HCT116 cells to IC50 for HDAC in human HeLa cell nuclear extracts
Outline: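 Cell/enzyme ratio = HCT116 GI50 divided by HDAC IC50. Enzyme: HeLa nuclear extract (10 μg protein), 5 min preincubation, then Fluor de Lys substrate 62.5 μM, 15 min at room temperature. Stopped with developer containing trichostatin A; fluorescence ex 355/em 455 nm; eight concentrations in duplicate. Cells: HCT116, 72 h exposure (0.6-10000 nM), WST-1 read at 450 nm, n = 6.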

[4] = Clearance in mouse liver microsomes assessed as compound remaining after 30 mins; type: ADME, Microsome; conditions: read-out: Activity
[5] = Clearance in human liver microsomes assessed as compound remaining after 30 mins; type: ADME, Microsome; conditions: read-out: Activity
[6] = molecular target: Cytochrome P450 2C19 (Homo sapiens, UniProt P33261); test: Inhibition of CYP2C19; type: ADME
Cytochrome P450 2C19, sequence (P33261 whole entry): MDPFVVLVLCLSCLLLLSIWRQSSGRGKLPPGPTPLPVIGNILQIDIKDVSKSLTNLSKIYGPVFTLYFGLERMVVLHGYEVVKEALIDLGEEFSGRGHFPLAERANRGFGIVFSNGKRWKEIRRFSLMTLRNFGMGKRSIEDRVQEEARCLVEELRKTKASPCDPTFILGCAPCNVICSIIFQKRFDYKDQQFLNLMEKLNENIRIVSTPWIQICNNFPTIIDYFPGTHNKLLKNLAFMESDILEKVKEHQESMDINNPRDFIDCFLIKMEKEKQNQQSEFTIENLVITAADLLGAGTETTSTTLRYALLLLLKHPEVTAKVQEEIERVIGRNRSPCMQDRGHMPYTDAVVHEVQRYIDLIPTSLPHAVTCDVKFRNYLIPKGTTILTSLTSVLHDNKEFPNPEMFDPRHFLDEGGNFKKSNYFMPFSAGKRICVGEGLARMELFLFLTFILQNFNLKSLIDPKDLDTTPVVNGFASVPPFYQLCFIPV

[7] = molecular target: Cytochrome P450 2D6 (Homo sapiens, UniProt P10635); test: Inhibition of CYP2D6; type: ADME
Cytochrome P450 2D6, sequence (P10635 whole entry): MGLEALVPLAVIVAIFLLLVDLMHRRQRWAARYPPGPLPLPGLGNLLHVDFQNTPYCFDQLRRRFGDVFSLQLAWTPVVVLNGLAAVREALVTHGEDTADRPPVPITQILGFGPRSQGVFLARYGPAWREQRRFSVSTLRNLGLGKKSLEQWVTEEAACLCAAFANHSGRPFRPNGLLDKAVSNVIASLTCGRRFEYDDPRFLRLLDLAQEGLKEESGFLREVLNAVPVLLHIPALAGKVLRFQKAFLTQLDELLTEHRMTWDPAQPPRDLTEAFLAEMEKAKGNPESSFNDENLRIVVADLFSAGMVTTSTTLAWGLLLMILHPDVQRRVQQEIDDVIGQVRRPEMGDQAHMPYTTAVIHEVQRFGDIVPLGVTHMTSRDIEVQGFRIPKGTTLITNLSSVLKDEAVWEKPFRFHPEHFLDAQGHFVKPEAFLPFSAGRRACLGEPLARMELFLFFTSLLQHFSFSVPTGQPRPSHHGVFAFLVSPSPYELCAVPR

[8] = molecular target: Cytochrome P450 3A4 (Homo sapiens, UniProt P08684); test: Inhibition of CYP3A4; type: ADME
Cytochrome P450 3A4, sequence (P08684 whole entry): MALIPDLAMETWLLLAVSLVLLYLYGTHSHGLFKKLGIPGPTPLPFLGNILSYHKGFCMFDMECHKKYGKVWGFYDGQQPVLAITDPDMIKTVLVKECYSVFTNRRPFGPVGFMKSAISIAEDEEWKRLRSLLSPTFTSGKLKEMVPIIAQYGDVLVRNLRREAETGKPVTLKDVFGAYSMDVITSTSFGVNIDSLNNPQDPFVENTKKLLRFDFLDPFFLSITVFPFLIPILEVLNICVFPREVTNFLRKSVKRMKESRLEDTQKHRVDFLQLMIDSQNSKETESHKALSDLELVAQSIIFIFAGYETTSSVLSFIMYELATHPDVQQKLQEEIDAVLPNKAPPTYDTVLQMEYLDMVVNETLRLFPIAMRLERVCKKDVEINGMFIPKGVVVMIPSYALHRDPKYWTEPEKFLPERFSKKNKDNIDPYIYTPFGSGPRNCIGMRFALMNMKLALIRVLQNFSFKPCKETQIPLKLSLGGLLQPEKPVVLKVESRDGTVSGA

[9] = Aqueous solubility of the compound in PBS at pH 5.5; type: physicochemical
[10] = Aqueous solubility of the compound in PBS at pH 7.4; type: physicochemical
[11] = AUC (0 to t) in plasma of CD1 mouse at 3 mg/kg, po; type: ADME, organism-based; design: dose 3 mg/kg, route oral
Outline: (§2)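 Oral cassette PK in CD1 mice: four compounds per cassette, each at 3 mg/kg po. AUC0-t (ng h/mL) measured in plasma and spleen; spleen/plasma AUC ratio reported.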

[12] = AUC (0 to t) in spleen of CD1 mouse at 3 mg/kg, po; type: ADME, organism-based; design: dose 3 mg/kg, route oral; outline: as §2
[13] = tested on: Spleen; test: Ratio of AUC (0 to t) in spleen to plasma of CD1 mouse at 3 mg/kg, po; conditions: in vivo
[14] = tested on: LoVo; test: Antiproliferative activity against human LoVo cells after 72 hrs by WST-1 assay; type: functional; outline: as §1
[15] = tested on: A2780; test: Antiproliferative activity against human A2780 cells after 72 hrs by WST-1 assay; type: functional; outline: as §1
[16] = tested on: HepG2; test: Antiproliferative activity against human HepG2 cells after 72 hrs by WST-1 assay; type: functional; outline: as §1
[17] = tested on: MG-63; test: Antiproliferative activity against human MG63 cells after 72 hrs by WST-1 assay; type: functional; outline: as §1
[18] = tested on: MIA PaCa-2; test: Antiproliferative activity against human MIAPaCa2 cells after 72 hrs by WST-1 assay; type: functional; outline: as §1
[19] = tested on: A549; test: Antiproliferative activity against human A549 cells after 72 hrs by WST-1 assay; type: functional; outline: as §1
[20] = tested on: COR-L23; test: Antiproliferative activity against human COR-L23 cells after 72 hrs by WST-1 assay; type: functional; outline: as §1
[21] = tested on: COR-L23; test: Antiproliferative activity against doxorubicin-resistant human COR-L23 cells after 72 hrs by WST-1 assay; type: functional; outline: as §1
[22] = tested on: MOLT-4; test: Antiproliferative activity against human MOLT4 cells after 72 hrs by WST-1 assay; type: functional; outline: as §1
[23] = tested on: U-937; test: Antiproliferative activity against human U937 cells after 72 hrs by WST-1 assay; type: functional; outline: as §1
[24] = Antiproliferative activity against human […] cells after 72 hrs by WST-1 assay; type: functional; outline: as §1
[25] = tested on: HCT-116; test: Cell cycle arrest in human HCT116 cells assessed as accumulation at sub-G1 phase at 300 nM after 15 hrs by propidium iodide staining based flow cytometric analysis; type: functional
[26] = tested on: HCT-116; test: Cell cycle arrest in human HCT116 cells assessed as accumulation at G1 phase at 300 nM after 15 hrs by propidium iodide staining based flow cytometric analysis; type: functional
[27] = tested on: HCT-116; test: Cell cycle arrest in human HCT116 cells assessed as accumulation at S phase at 300 nM after 15 hrs by propidium iodide staining based flow cytometric analysis; type: functional
[28] = tested on: HCT-116; test: Cell cycle arrest in human HCT116 cells assessed as accumulation at G2/M phase at 300 nM after 15 hrs by propidium iodide staining based flow cytometric analysis; type: functional

Compound	IC50 [1]	GI50 ([2]; Homo sapiens, HCT-116, 72 h)	Ratio [3]	other results
O=C(NO)c1cnc(N2C[C@@H]3[C@H](C2)[C@H]3NS(=O)(=O)c2ccc3ccccc3c2)nc1	6.5 nM	440 nM	73	remaining at 0.5 h [4]: 66%; remaining at 0.5 h [5]: 43%; IC50 [6]: 10000 nM; IC50 [7]: 10000 nM; IC50 [8]: 10000 nM; solubility [9]: 74 µg/mL (≈ 174 µM); solubility [10]: 34 µg/mL (≈ 79.9 µM)
N#Cc1ccc(CN[C@H]2[C@@H]3CN(c4ncc(C(=O)NO)cn4)C[C@@H]32)cc1	30 nM	270 nM	9	
O=C(NO)c1cnc(N2C[C@@H]3[C@H](C2)[C@H]3NCc2cc(F)cc(F)c2)nc1	16 nM	200 nM	13	
O=C(NO)c1cnc(N2C[C@@H]3[C@H](C2)[C@H]3NC(=O)c2cccs2)nc1	40 nM	3600 nM	90	
O=C(NO)c1cnc(N2C[C@@H]3[C@H](C2)[C@H]3NCCc2ccccc2)nc1	34 nM	280 nM	8	
O=C(NO)c1cnc(N2C[C@@H]3[C@H](C2)[C@H]3NC(=O)c2ccccc2)nc1	57 nM	5100 nM	89	
O=C(NO)c1cnc(N2C[C@@H]3[C@H](C2)[C@H]3NCc2ccc(C(F)(F)F)cc2)nc1	34 nM	700 nM	21	
O=C(NO)c1cnc(N2CC3C(CNCc4ccc5ccccc5c4)C3C2)nc1 (centres undefined)	32 nM	370 nM	12	
CCCCc1ccc(CN[C@H]2[C@@H]3CN(c4ncc(C(=O)NO)cn4)C[C@@H]32)cc1	22 nM	410 nM	18	
O=C(NO)c1cnc(N2C[C@@H]3[C@H](C2)[C@H]3NCC2CCCCC2)nc1	44 nM	160 nM	4	
O=C(NO)c1cnc(N2C[C@@H]3[C@H](C2)[C@H]3NCc2ccc(F)cc2)nc1	27 nM	380 nM	14	
O=C(NO)c1cnc(N2C[C@@H]3[C@H](C2)[C@H]3NCc2ccccc2)nc1	10 nM	120 nM	12	
O=C(NO)c1cnc(N2C[C@@H]3[C@H](C2)[C@H]3NS(=O)(=O)c2cccs2)nc1	27 nM	> 10000 nM	>370	
O=C(NO)c1cnc(N2C[C@@H]3[C@H](C2)[C@H]3NC(=O)c2ccc3ccccc3c2)nc1	13 nM	410 nM	32	
O=C(NO)c1cnc(N2C[C@@H]3[C@H](C2)[C@H]3NCc2ccc(OC(F)(F)F)cc2)nc1	15 nM	120 nM	8	AUC(0-t) [11]: 83 ng·h/mL; AUC(0-t) [12]: 251 ng·h/mL; Ratio [13]: 3
O=C(NO)c1cnc(N2C[C@@H]3[C@H](C2)[C@H]3NCc2ccc(-c3ccccc3)cc2)nc1	14 nM	56 nM	4	
CN([C@H]1[C@@H]2CN(c3ncc(C(=O)NO)cn3)C[C@@H]21)S(=O)(=O)c1ccc2ccccc2c1	23 nM	1000 nM	44	
O=C(NO)c1cnc(N2C[C@@H]3[C@H](C2)[C@H]3NCc2ccc3ccccc3c2)nc1	12.4 nM	160 nM	13	AUC(0-t) [11]: 50 ng·h/mL; AUC(0-t) [12]: 145 ng·h/mL; remaining at 0.5 h [4]: 100%; remaining at 0.5 h [5]: 40%; IC50 [6]: > 50000 nM; IC50 [7]: > 50000 nM; IC50 [8]: > 50000 nM; solubility [9]: 208 µg/mL (≈ 554 µM); solubility [10]: 12 µg/mL (≈ 32 µM); Ratio [13]: 2.9
O=C(NO)c1cnc(N2C[C@@H]3[C@H](C2)[C@H]3NCc2ccc(Oc3ccccc3)cc2)nc1	16 nM	120 nM	7.5	AUC(0-t) [11]: 52 ng·h/mL; AUC(0-t) [12]: 219 ng·h/mL; Ratio [13]: 4.2
COc1ccc(CN[C@H]2[C@@H]3CN(c4ncc(C(=O)NO)cn4)C[C@@H]32)cc1	20 nM	190 nM	9.5	
O=C(NO)c1cnc(N2C[C@@H]3[C@H](C2)[C@H]3NCc2ccc3ccccc3n2)nc1	9 nM			AUC(0-t) [11]: 42 ng·h/mL; AUC(0-t) [12]: 294 ng·h/mL; Ratio [13]: 7
O=C(NO)c1cnc(N2C[C@@H]3[C@H](C2)[C@H]3NCc2ccc(Br)cc2)nc1	14 nM	250 nM	18	
O=C(NO)c1cnc(N2C[C@@H]3[C@H](C2)[C@H]3NCc2cc(C(F)(F)F)cc(C(F)(F)F)c2)nc1	16 nM	200 nM	12.5	
O=C(CCCCCCC(=O)Nc1ccccc1)NO [VORINOSTAT]				GI50 [2]: 740 nM; GI50 [14]: 1700 nM; GI50 [15]: 3150 nM; GI50 [16]: 4600 nM; GI50 [17]: > 10000 nM; GI50 [18]: 3500 nM; GI50 [19]: 5700 nM; GI50 [20]: 1100 nM; GI50 [21]: 3300 nM; GI50 [22]: 670 nM; GI50 [23]: 450 nM; GI50 [24]: 2100 nM; Activity [25]: 19%; Activity [26]: 35%; Activity [27]: 14%; Activity [28]: 32%
